Most compounds without a hit are left out; they make up all but 3.5% or so of the library.
RGS4 act = RGS4 potentiation or activation. B-score at 10 µM. hit rate 0.92% among 310,000. HEK293 M3R/inducible RGS4, carbachol calcium flux Fluo4; active compounds read low;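 active = B-score of the integrated calcium signal more than 4 SD below the library mean, with starting fluorescence not abnormally high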;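 also: negative B-score means reduced calcium response which marks RGS4 activation or potentiation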
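Test system: HEK293 cells with stable M3R and inducible RGS4; also added: carbachol at ECmax as muscarinic agonist stimulus; schedule: dye loading 30 min 37 °C, buffer rest 30 min RT; technique: kinetic calcium fluorescence imaging with Fluo4-AM dye, 2 µM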
RGS4 inh = inhibitors of human RGS4; B-score at 10 µM; hit rate 0.45% among 310,000; HEK293 M3R/RGS4 inducible, Fluo-4 calcium flux; active compounds read high; triggered by carbachol at its EC20; P49798;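 active = B-score, a plate-corrected calcium signal, over three deviations above library mean, with baseline fluorescence within five deviations of library mean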;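 also: RGS4 expression induced by doxycycline in cells with stable M3 receptor; B-score is computed from the integrated fluorescence ratio over baseline after carbachol; higher B-score means a larger calcium signal and so more RGS4 inhibition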
Target sequence (P49798 whole entry, looked up): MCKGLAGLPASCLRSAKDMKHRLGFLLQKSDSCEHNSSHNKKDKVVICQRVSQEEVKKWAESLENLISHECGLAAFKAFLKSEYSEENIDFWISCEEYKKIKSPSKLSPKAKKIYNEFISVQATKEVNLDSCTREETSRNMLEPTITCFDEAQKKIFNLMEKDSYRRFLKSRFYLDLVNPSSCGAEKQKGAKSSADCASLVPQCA
MrgX1 ag = agonists of human MrgX1 receptor. MrgX1-HEK293 cells, Fluo-4 calcium fluorescence, agonist mode; active compounds read high. B-score at 10 µM. hit rate 0.44% among 310,000. AID 588627;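 active = calcium response B-score plate-corrected fluorescence ratio at least 3 library SD, with starting fluorescence B-score inside 5 SD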
Target sequence (Q96LB2 whole entry, looked up): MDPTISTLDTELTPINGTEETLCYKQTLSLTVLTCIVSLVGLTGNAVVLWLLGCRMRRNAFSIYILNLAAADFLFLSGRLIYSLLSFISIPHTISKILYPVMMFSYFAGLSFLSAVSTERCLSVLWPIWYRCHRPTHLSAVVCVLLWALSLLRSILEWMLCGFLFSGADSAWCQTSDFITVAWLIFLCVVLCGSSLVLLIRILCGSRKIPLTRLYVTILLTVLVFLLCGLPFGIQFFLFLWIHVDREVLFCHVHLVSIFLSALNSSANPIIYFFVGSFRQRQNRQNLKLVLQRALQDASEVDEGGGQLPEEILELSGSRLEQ
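Material: MrgX1-expressing HEK293 cells; input: 15,000 cells per well; doses: test compound given as first of three sequential additions; schedule: overnight plating before 1 h dye loading; technique: Fluo-4 NW calcium-flux fluorescence, kinetic read; evaluation: baseline-normalised fluorescence change ratio, B-scored; control set: plate-wise positive and negative controls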
MrgX1 PAM = human MrgX1 positive allosteric modulation, primary screen; Q96LB2; MrgX1-HEK293, Fluo-4 calcium flux, FDSS; active compounds read high; B-score at 10 µM; hit rate 0.63% among 310,000; AID 588675;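 active = plate-corrected calcium response at least 3 library SD above typical, normal starting fluorescence, not activating the receptor alone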;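 also: compound read alongside a low EC10 to EC30 dose of BAM8-22 agonist; peak minus trough fluorescence over baseline measured at the second addition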
MrgX1 antagonist = antagonists of human MrgX1 receptor. Q96LB2. MRGX1-HEK293 calcium flux, Fluo-4, BAM8-22 antagonism; active compounds read low. B-score at 10 µM. hit rate 1.3% among 310,000;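 active = calcium-response B-score plate-corrected more than 3 library SD below zero, starting fluorescence within 5 deviations, no agonist response on first addition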;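 also: peak minus trough fluorescence over baseline after final BAM8-22 challenge near maximal dose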
RGS4 inh valid = validation of RGS4 inhibitors; shares compounds with RGS4 inh; HEK293 M3R/RGS4, carbachol calcium Fluo-4 fluorescence; carbachol added at its EC20; 0 = buffer wells, 100 = carbachol control; calcium response, % at 10 µM; hit rate 65% among 1,700;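 active = duplicate-averaged calcium response above the buffer-only control mean plus 5 SD of those controls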;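 also: integrated fluorescence ratio F max minus min over baseline F0; higher response in RGS4-induced cells means RGS4 inhibition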
RGS4 uninduced = counter-screen for RGS4 inhibitors: effect in non-induced cells; shares compounds with RGS4 inh; HEK293 M3R non-induced, carbachol calcium Fluo-4; submaximal (EC20) carbachol stimulus; buffer wells 0%, carbachol control wells 100%; activity (percent), % at 10 µM; hit rate 20% among 1,900; call rule not given here;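 also: RGS4 induction absent so cells express M3R without RGS4; higher means more calcium signal and flags a non-specific hit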
M3R basal Ca ctr = second RGS4 inhibitor counter-screen in uninduced cells lacking carbachol; hit rate 22% among 1,900; HEK293 M3R/RGS4 non-induced, Fluo-4 calcium, no carbachol; normalised: buffer wells 0%, carbachol wells 100%; shares compounds with RGS4 inh; calcium response (agonist-mode artifact), % at 10 µM;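 active = duplicate-averaged calcium rise in uninduced cells above buffer wells' mean plus 5 SD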
* marks the source's active call; other numbers are inactive results; i = inactive; . = no result shown.

SMILES	RGS4 act	RGS4 inh	MrgX1 ag	MrgX1 PAM	MrgX1 antagonist	RGS4 inh valid	RGS4 uninduced	M3R basal Ca ctr
CC1=CC=CN2C1=NC(=O)CC2(C)C(=O)N(CC(=O)NC1CCCC1)c1cc(C)cc(C)c1 (stereo not given)	i	i	i	i	i	.	.	.
Cc1ccc(C2C(C#N)=C(N)Oc3cc(C)oc(=O)c32)o1 (stereo not given)	i	7.26*	i	i	i	21.5%*	i	i
CSc1ccc(CN2CCN(CC=C(C)C)C(CCO)C2)cc1 (stereo not given)	i	i	i	i	i	.	.	.
COc1cc(OC)cc(-c2nnc(SCC(=O)N(C(C)C)C(C)C)o2)c1	i	i	i	i	i	.	.	.
COc1cc(/C=C2\S/C(=N/S(=O)(=O)c3ccc(C)cc3)NC2=O)c([N+](=O)[O-])cc1OC	i	i	i	i	i	i	38.5%*	i
O=C1Nc2ccccc2/C1=N/N=C/c1cccc(O)c1	i	8.95*	i	i	i	19.5%*	47.0%*	i
COc1cccc(C(=O)NCC(=O)OCc2ccc(F)cc2Cl)c1	i	i	i	i	i	.	.	.
CCOC(=O)c1ccc(N2C(=O)c3n[nH]c(-c4ccco4)c3C2c2ccc([N+](=O)[O-])cc2)cc1 (stereo not given)	i	i	i	i	i	i	i	i
C=C1C(=O)[C@@]23[C@H](O)C[C@@H]4C(C)(C)CC[C@H](O)[C@@]4(C)[C@@H]2CC[C@@H]1[C@H]3O	i	4.94*	i	i	i	i	i	i
CCOc1ccc(-c2c(C)n([O-])c3c([n+]2=O)CCCCC3)cc1	i	i	i	i	i	.	.	.
CCOC(=O)[C@@H]1[C@H]2COc3ccccc3[C@@H]2N2C(=O)N(c3cccc(F)c3)C(=O)[C@]12C	i	i	i	i	i	i	i	i
CN(C)c1ccc(/C=N/NC(=O)CNC(=O)/C=C/c2ccco2)cc1	i	i	i	i	i	.	.	.
O=C(c1ccc(Cl)c(S(=O)(=O)N2CCCC2)c1)N1CCN(c2ccccc2)CC1	i	i	i	i	i	.	.	.
Cc1ccc(C(=O)N/C(=C\c2ccc(Br)cc2)c2nc(=S)[nH][nH]2)cc1	i	i	i	i	i	.	i	11.0%*
COc1ccc(CC2(CO)COc3ccccc3C2=O)cc1 (stereo not given)	i	i	i	i	i	.	.	.
CCCCC(=O)NC(=S)Nc1cccc(NC(=O)CC)c1	i	i	i	i	i	.	.	.
CCOC(=O)c1c(S(=O)(=O)N2CCN(c3ccc(C(C)=O)cc3)CC2)c(C)n(C)c1C	i	i	i	i	i	.	.	.
COc1ccccc1CN=C1NC(=O)C(CC(=O)Nc2ccc(OC)c(OC)c2)S1 (stereo not given)	i	5.64*	i	i	i	8.5%*	i	i
COc1ccc(-c2cc(C(=O)N3CCCCCC3)c3ccccc3n2)c(OC)c1	i	i	i	i	i	.	.	.
CCc1nnc(NC(=O)CSc2nnc(-c3cc4ccccc4cc3O)n2CC)s1	i	i	i	i	i	.	.	.
Nc1cccc(C(=O)OCC(=O)Nc2cccc3c2C(=O)c2ccccc2C3=O)c1	i	4.93*	i	i	i	5.0%*	i	13.5%*
COc1ccc(CC(=O)NCc2n[nH]c(=S)n2-c2ccccc2OC)cc1	i	i	i	i	i	.	.	.
Cc1cc(NC(=O)c2cnn3c(C(F)F)cc(-c4ccccc4)nc23)no1	i	i	i	i	i	.	.	.
CC(=O)N(Cc1ccccc1)c1c(N)nc(N)[nH]c1=O	i	i	i	i	i	.	.	.
O=C(CN1C(=O)S/C(=C\C=C\c2ccccc2)C1=O)N1CCCCC1	i	i	i	i	i	.	i	i
SMILES	RGS4 act	RGS4 inh	MrgX1 ag	MrgX1 PAM	MrgX1 antagonist	RGS4 inh valid	RGS4 uninduced	M3R basal Ca ctr
COC(=O)C1CCN(Cc2cc(=O)oc3cc(C)c(Cl)cc23)CC1	i	11.7*	i	i	i	16.5%*	i	i
O=C(COC(=O)c1ccccc1N1C(=O)C2C3CCC(C3)C2C1=O)c1ccccc1 (stereo not given)	i	i	i	i	i	.	.	.
COc1ccc(-c2cnnn2-c2ccc(NC(=O)c3ccco3)cc2)cc1OC	i	4.68*	i	i	i	6.0%*	i	i
O=C(Nc1ccccc1)C(Cl)C(=O)c1ccccc1 (stereo not given)	i	9.06*	i	i	i	30.5%*	38.0%*	i
COc1cccc(/C=C/C(=O)c2c(O)cc(C)oc2=O)c1O	i	7.33*	i	i	i	37.0%*	i	i
CCOC(=O)c1ccc(NS(=O)(=O)c2ccc3oc(=O)[nH]c3c2)cc1	i	i	i	i	i	.	.	.
OC(c1cc(C(F)(F)F)nc2c(Cl)cc(Cl)cc12)C1CCCCN1 (stereo not given)	i	13.3*	i	i	i	24.5%*	i	13.5%*
CCc1nnc(NC(=O)c2cc(-c3cccnc3)nc3ccccc23)s1	i	i	i	i	i	.	i	i
COc1ccc(OC)c(S(=O)(=O)NCC(c2ccc3c(c2)OCO3)N2CCOCC2)c1 (stereo not given)	i	i	i	i	i	.	.	.
CCn1c(=O)c2sccc2n(Cc2cc(C(=O)OC)ccc2OC)c1=O	i	i	i	i	i	.	.	.
Cc1c(NC(=O)c2cc(-n3cnnc3)ccc2Cl)cccc1-c1nc2ccccc2s1	i	i	i	i	i	.	.	.
CCOC(=O)c1sc(-c2ccc(Cl)cc2)nc1O	i	i	i	i	i	.	.	.
O=C(C1=C(O)C(=O)N(Cc2ccco2)C1c1cccc([N+](=O)[O-])c1)c1ccco1 (stereo not given)	i	i	i	i	i	i	i	i
Cc1ccc(-c2ccc(C(=O)NCc3ccc(Cl)cc3)o2)c2ccccc12	i	4.78*	i	i	i	i	i	15.5%*
Cc1cc2c(c(Sc3ccccc3)n1)C(=O)OC2	i	i	i	i	i	.	.	.

High-throughput results: PubChem BioAssay, Johns Hopkins Ion Channel Center
